Measured values reported in ChEMBL document CHEMBL3808325, “Discovery and Optimization of Macrocyclic Quinoxaline-pyrrolo-dihydropiperidinones as Potent Pim-1/2 Kinase Inhibitors” (ACS Med Chem Lett, 2016).
Converted amounts (≈) assume the structure as drawn.

Columns and labels:
[1] = Antitumor activity against human KMS-12-BM cells xenografted in SCID-beige mouse at 100 mg/kg, po qd relative to vehicle control; assay type: functional; details: read-out: TGI
Procedure, shortened: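 Mouse KMS-12-BM xenograft efficacy study running 16 days. Oral dosing once daily at 10, 25, 50 or 100 mg/kg. Tumor volume compared with vehicle-treated controls.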

[2] = Equilibrium solubility of compound in PBS by HPLC analysis; assay type: physicochemical
[3] = tested on: Mus musculus; experiment: Toxicity in human KMS-12-BM cells xenografted SCID-beige mouse assessed as effect on body weight at 10 to 100 mg/kg, po qd; assay type: organism-based; details: in vivo
Procedure, shortened: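 Tolerability followed in KMS-12-BM xenograft mice given oral doses once daily at 10, 25, 50 or 100 mg/kg over a 16-day efficacy study. Body weight monitored throughout.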

[4] = tested on: Mus musculus; experiment: In vivo inhibition of Pim1/2-mediated BAD protein phosphorylation at Ser-112 in human KMS-12-BM cells xenografted in SCID-beige mouse assessed as pBAD level at 50 mg/kg, po administered as single dose measured after 6 hrs by meso scale discovery assay; assay type: functional; design: scale not given: the % may be the effect or the level left
Procedure, shortened: (§1)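 KMS-12-BM xenograft mice given a single oral dose of 25, 50 or 100 mg/kg. Tumor Ser-112 pBAD measured at time points through 16 h postdose. EC50 obtained by fitting all individual total plasma concentration–pBAD response data. Unbound value derived from mouse plasma fraction unbound.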

[5] = target: Casein kinase I isoform delta (Homo sapiens) (UniProt P48730); experiment: Inhibition of full-length human CSNK1D expressed in bacterial system assessed as remaining enzyme activity at 1 uM by KINOMEscan assay
Procedure, shortened: (§2)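 scanMAX KINOMEscan panel of 392 nonmutant kinases, compound tested at 1 μM. Result expressed as percent of control (POC). S(10) and S(1) scores are the fraction of kinases with POC below 10% and below 1%.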

[6] = target: Casein kinase I isoform epsilon (Homo sapiens) (UniProt P49674); experiment: Inhibition of full-length human CSNK1E expressed in bacterial system assessed as remaining enzyme activity at 1 uM by KINOMEscan assay; procedure, shortened: as §2
[7] = target: Serine/threonine-protein kinase haspin (Homo sapiens) (UniProt Q8TF76); experiment: Inhibition of human haspin assessed as remaining enzyme activity at 1 uM by KINOMEscan assay; procedure, shortened: as §2
[8] = target: Mitogen-activated protein kinase kinase kinase 19 (Homo sapiens) (UniProt Q56UN5); experiment: Inhibition of human YSK4 assessed as remaining enzyme activity at 1 uM by KINOMEscan assay; procedure, shortened: as §2
[9] = tested on: Mus musculus; experiment: In vivo inhibition of Pim1/2-mediated BAD protein phosphorylation at Ser-112 in human KMS-12-BM cells xenografted in SCID-beige mouse assessed as pBAD level at 25 mg/kg, po administered as single dose measured after 16 hrs by meso scale discovery assay; assay type: functional; design: scale not given: the % may be the effect or the level left; procedure, shortened: as §1
[10] = target: Serine/threonine-protein kinase pim-1 (Homo sapiens, UniProt P11309); experiment: Inhibition of human PIM1 assessed as remaining enzyme activity at 1 uM by KINOMEscan assay
Procedure, shortened: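 Profiled at 1 μM compound across a scanMAX KINOMEscan panel of 392 nonmutant kinases. Activity is reported as percent-of-control (POC). Panel-wide S(10) and S(1) selectivity scores are the fraction of kinases with POC below 10% and below 1%.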

[11] = Volume of distribution at steady state in Sprague-Dawley rat at 2 mg/kg, iv; assay type: ADME, organism-based; details: in vivo, read-out: Vdss
Procedure, shortened: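 Pharmacokinetics in male Sprague–Dawley rats. Clearance also expressed as a percentage of liver blood flow. Oral bioavailability determined.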

[12] = target: Dual specificity tyrosine-phosphorylation-regulated kinase 1A (Homo sapiens) (UniProt Q13627); experiment: Inhibition of human DYRK1A assessed as remaining enzyme activity at 1 uM by KINOMEscan assay; procedure, shortened: as §2
[13] = target: Casein kinase II subunit alpha (Homo sapiens) (UniProt P68400); experiment: Inhibition of full-length human CSNK2A2 expressed in mammalian system assessed as remaining enzyme activity at 1 uM by KINOMEscan assay; procedure, shortened: as §2
[14] = tested on: Mus musculus; experiment: In vivo inhibition of Pim1/2-mediated BAD protein phosphorylation at Ser-112 in human KMS-12-BM cells xenografted in SCID-beige mouse assessed as pBAD level at 25 mg/kg, po administered as single dose measured after 6 hrs by meso scale discovery assay; assay type: functional; design: scale not given: the % may be the effect or the level left; procedure, shortened: as §1
[15] = tested on: Mus musculus; experiment: In vivo inhibition of Pim1/2-mediated BAD protein phosphorylation at Ser-112 in human KMS-12-BM cells xenografted in SCID-beige mouse assessed as pBAD level at 100 mg/kg, po administered as single dose measured after 6 hrs by meso scale discovery assay; assay type: functional; design: scale not given: the % may be the effect or the level left; procedure, shortened: as §1
[16] = target: Dual specificity protein kinase CLK1 (Homo sapiens) (UniProt P49759); experiment: Inhibition of human CLK1 assessed as remaining enzyme activity at 1 uM by KINOMEscan assay; procedure, shortened: as §2
Dual specificity protein kinase CLK1 (Homo sapiens), sequence (P49759 whole entry, looked up): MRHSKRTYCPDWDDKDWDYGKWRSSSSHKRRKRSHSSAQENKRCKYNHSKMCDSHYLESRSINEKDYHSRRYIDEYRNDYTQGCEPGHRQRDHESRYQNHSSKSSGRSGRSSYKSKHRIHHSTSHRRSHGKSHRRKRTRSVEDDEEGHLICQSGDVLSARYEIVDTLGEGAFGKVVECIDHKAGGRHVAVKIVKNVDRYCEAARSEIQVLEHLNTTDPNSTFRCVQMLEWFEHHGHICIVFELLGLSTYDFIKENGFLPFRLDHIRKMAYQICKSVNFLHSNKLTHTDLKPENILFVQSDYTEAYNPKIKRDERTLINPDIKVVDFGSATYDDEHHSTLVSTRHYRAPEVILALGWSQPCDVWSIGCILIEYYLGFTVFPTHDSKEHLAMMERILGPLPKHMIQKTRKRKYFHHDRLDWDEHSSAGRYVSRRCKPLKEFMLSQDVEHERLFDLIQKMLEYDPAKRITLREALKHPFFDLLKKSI

Casein kinase II subunit alpha (Homo sapiens), sequence (P68400 whole entry, looked up): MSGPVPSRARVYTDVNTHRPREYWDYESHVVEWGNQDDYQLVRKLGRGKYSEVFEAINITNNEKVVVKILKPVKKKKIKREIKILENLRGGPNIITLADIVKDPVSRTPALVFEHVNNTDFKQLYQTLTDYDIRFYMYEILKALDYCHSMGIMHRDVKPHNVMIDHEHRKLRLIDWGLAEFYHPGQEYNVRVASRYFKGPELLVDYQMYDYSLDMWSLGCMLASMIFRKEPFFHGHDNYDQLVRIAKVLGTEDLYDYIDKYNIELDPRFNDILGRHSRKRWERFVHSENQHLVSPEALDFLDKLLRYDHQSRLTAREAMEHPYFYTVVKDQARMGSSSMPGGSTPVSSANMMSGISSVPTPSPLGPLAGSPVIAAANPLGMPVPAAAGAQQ
Casein kinase I isoform delta (Homo sapiens), sequence (P48730 whole entry, looked up, canonical isoform): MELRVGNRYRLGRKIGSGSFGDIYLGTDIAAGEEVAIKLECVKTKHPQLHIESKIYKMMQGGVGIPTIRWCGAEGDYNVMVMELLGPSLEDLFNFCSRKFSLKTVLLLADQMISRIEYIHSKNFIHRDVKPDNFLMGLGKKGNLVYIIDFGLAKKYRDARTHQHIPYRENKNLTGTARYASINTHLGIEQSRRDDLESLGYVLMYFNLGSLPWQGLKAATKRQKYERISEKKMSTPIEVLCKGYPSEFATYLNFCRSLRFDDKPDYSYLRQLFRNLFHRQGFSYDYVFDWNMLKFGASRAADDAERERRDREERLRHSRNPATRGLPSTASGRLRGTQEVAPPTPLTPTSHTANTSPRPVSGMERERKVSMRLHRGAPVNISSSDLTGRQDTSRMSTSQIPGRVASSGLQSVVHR
Serine/threonine-protein kinase pim-1, sequence (P11309 whole entry, looked up): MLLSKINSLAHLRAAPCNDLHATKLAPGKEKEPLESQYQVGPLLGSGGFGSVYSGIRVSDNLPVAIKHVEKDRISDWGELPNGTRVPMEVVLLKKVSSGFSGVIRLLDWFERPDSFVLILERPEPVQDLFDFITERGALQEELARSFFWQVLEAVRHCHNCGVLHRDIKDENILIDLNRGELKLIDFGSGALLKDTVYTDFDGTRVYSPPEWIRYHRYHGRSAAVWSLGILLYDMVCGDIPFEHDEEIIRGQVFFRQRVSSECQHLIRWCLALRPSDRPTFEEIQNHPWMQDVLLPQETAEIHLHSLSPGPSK
Serine/threonine-protein kinase haspin (Homo sapiens), sequence (Q8TF76 whole entry): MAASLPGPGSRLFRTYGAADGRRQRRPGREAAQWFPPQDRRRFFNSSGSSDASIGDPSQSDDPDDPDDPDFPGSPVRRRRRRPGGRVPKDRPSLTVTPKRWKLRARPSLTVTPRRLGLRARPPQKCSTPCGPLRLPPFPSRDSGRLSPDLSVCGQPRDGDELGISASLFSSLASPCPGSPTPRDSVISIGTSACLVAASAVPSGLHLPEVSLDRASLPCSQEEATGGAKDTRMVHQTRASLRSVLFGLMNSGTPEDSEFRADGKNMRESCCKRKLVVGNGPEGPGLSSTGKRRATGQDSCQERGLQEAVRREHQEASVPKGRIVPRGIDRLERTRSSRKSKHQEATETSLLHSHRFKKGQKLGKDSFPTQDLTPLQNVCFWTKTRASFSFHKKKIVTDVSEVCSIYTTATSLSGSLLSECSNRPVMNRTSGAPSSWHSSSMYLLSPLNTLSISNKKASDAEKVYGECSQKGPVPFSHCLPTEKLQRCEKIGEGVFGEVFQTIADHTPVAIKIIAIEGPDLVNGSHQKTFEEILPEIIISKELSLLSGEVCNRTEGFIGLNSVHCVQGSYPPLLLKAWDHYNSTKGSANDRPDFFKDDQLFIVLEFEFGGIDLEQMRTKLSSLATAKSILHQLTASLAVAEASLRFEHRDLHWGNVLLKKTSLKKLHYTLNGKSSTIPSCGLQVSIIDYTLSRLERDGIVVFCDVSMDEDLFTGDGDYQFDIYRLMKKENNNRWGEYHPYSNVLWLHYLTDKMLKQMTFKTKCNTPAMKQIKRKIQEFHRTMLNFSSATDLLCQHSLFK
Mitogen-activated protein kinase kinase kinase 19 (Homo sapiens), sequence (Q56UN5 whole entry): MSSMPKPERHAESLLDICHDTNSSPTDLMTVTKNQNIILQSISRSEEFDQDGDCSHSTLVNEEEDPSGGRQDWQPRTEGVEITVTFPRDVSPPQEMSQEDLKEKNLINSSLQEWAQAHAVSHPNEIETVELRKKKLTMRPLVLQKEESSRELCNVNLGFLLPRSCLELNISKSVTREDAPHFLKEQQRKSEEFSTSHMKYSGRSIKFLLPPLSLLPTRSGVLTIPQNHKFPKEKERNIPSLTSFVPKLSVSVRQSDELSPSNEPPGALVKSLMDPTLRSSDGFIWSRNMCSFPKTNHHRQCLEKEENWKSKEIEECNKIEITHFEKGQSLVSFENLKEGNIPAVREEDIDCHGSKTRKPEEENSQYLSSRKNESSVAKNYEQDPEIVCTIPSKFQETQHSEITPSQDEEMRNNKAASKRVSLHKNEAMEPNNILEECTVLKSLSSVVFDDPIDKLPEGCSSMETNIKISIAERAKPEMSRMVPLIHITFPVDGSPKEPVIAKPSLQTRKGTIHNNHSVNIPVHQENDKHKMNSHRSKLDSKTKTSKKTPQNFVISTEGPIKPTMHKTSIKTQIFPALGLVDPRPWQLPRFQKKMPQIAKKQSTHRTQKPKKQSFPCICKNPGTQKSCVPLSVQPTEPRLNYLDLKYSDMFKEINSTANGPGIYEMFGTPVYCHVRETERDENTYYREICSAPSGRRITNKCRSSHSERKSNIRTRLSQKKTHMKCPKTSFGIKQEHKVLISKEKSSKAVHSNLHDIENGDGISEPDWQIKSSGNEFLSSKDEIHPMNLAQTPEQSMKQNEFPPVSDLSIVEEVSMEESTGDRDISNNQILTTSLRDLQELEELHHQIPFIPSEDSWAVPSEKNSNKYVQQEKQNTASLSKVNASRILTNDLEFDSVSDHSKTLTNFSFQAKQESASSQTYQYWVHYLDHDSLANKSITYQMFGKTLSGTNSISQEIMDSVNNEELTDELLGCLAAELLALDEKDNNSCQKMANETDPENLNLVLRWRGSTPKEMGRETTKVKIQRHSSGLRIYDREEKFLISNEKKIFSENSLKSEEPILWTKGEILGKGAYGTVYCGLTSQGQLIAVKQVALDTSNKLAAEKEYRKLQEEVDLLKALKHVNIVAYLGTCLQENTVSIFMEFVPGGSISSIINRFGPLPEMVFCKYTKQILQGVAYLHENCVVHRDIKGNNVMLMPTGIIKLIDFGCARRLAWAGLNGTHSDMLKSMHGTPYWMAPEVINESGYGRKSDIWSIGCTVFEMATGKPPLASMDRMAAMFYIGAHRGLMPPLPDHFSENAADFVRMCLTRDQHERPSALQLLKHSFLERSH
Casein kinase I isoform epsilon (Homo sapiens), sequence (P49674 whole entry, looked up, canonical isoform): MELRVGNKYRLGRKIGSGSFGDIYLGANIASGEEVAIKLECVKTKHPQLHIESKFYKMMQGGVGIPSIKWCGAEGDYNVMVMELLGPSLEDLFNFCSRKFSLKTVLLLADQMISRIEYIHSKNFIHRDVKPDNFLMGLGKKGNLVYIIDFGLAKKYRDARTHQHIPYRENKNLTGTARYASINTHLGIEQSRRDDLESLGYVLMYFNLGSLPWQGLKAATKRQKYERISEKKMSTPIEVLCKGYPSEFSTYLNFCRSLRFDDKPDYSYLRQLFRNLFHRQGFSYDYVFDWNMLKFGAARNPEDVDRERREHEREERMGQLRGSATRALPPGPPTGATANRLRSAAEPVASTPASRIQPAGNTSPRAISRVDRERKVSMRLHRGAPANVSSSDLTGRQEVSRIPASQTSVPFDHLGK

In the case of `Cc1nc2cccc3c2nc1N[C@H](C)/C=C\C[C@H]1CNC(=O)c2cc-3[nH]c21`, the inhibition in vivo at 100 mg/kg [1] is reported as 100%, the solubility thermodynamic [2] is reported as 40 µM (≈ 14.4 µg/mL) and the Activity [3] is reported as “Non-toxic”. The Activity [4] was 60%, the Activity [5] was < 10% and the Activity [6] was < 10%. For the same compound, the Activity [7] was < 10%, the Activity [8] was < 10% and the Activity [9] was 0%. For the same compound, the Activity [10] was < 10%, the Vd [11] was 1.5 L/kg and the Activity [12] was < 10%. For the same compound, the Activity [13] was < 10%, the Activity [14] was 35% and the Activity [15] was 66%. The Activity [16] was < 10%.
